Experimental data as given in ChEMBL document CHEMBL5214961, “Novel Allosteric Inhibitor-Derived AKT Proteolysis Targeting Chimeras (PROTACs) Enable Potent and Selective AKT Degradation in KRAS/BRAF Mutant Cells” (J Med Chem, 2022).
The source made the active and inactive calls. The calls are words filed in the database; no cut-off is given here.

Columns and labels:
[1] = target: von Hippel-Lindau disease tumor suppressor/RAC-alpha serine/threonine-protein kinase (Homo sapiens) (UniProt P31749+P40337); test: Protac activity at VHL/AKT in human PC-3 cells assessed as reduction in total Akt level at 1 uM incubated for 24 hrs by Western blot analysis; type: cell-based
Outline: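 Cells grown in DMEM with 10% FBS at 37 °C, 5% CO2, then exposed to compound at 1 μM for 24 h. Lysates made in 2X urea/SDS sample buffer, run on 4–12% Bis-Tris gels, transferred to PVDF, probed for total AKT overnight at 4 °C; HRP/chemiluminescence detection with β-actin as loading control.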

[2] = tested on: PC-3; test: Inhibition of colony formation in human PC-3 cells at 0.1 to 10 uM incubated for 2 weeks with media replacement for every 2 days by crystal violet staining based analysis; type: functional, cell-based; details: dose 0.1-10 µM
Outline: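 PC3 cells kept 14 days with compound; compound-containing medium replenished every two days. Viable cells stained with 0.5% crystal violet.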

[3] = target: RAC-gamma serine/threonine-protein kinase (Homo sapiens, UniProt Q9Y243); test: Inhibition of AKT3 (unknown origin) preincubated for 20 mins followed by [33P]-ATP addition measured after 120 mins by hotspot kinase assay
[4] = tested on: SW-620; test: Antiproliferative activity against human SW620 cells harboring KRAS mutant assessed as inhibition of cell growth incubated for 5 days by IncuCyte live-cell imaging analysis; type: functional, cell-based; details: SW-620, 120 h
[5] = target: RAC-beta serine/threonine-protein kinase (Homo sapiens, UniProt P31751); test: Inhibition of AKT2 (unknown origin) preincubated for 20 mins followed by [33P]-ATP addition measured after 120 mins by hotspot kinase assay
[6] = target: RAC-alpha serine/threonine-protein kinase (Homo sapiens, UniProt P31749); test: Inhibition of AKT1 (unknown origin) preincubated for 20 mins followed by [33P]-ATP addition measured after 120 mins by hotspot kinase assay
Chain of RAC-alpha serine/threonine-protein kinase (P31749 whole entry): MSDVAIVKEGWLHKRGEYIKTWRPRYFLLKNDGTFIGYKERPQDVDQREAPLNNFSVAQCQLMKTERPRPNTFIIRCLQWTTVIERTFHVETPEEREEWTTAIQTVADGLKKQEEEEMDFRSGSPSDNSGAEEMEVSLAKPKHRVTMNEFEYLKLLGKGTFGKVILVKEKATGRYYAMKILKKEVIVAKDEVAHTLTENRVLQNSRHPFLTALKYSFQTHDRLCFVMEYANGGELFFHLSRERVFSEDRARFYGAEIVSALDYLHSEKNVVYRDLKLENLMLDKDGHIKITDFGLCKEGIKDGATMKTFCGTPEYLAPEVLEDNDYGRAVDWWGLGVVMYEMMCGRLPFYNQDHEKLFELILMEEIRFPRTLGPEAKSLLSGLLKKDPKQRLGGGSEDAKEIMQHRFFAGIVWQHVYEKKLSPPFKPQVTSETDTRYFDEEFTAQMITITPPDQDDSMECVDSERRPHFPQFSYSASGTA

Chain of von Hippel-Lindau disease tumor suppressor/RAC-alpha serine/threonine-protein kinase (Homo sapiens) (P31749 whole entry, looked up): as the sequence (P31749 whole entry) above
Chain of von Hippel-Lindau disease tumor suppressor/RAC-alpha serine/threonine-protein kinase (Homo sapiens) (P40337 whole entry, looked up): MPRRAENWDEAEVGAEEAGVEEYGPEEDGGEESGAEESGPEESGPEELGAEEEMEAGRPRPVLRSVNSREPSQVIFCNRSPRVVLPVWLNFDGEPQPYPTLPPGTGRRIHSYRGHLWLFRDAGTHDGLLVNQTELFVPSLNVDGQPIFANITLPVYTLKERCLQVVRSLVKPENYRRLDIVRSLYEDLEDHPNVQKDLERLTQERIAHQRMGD
Chain of RAC-beta serine/threonine-protein kinase (P31751 whole entry): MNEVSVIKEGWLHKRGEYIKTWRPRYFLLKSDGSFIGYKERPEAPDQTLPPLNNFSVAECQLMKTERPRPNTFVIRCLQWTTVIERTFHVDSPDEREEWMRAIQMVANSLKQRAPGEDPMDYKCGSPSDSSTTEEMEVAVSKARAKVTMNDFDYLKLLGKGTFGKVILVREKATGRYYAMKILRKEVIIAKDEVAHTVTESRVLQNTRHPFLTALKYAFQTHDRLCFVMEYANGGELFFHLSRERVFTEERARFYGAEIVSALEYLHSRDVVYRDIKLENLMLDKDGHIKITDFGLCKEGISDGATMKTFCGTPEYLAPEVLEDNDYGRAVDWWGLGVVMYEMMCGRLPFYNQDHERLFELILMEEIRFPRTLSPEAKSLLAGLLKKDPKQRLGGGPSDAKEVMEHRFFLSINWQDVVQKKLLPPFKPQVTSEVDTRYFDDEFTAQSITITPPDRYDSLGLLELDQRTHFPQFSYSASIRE
Chain of RAC-gamma serine/threonine-protein kinase (Q9Y243 whole entry): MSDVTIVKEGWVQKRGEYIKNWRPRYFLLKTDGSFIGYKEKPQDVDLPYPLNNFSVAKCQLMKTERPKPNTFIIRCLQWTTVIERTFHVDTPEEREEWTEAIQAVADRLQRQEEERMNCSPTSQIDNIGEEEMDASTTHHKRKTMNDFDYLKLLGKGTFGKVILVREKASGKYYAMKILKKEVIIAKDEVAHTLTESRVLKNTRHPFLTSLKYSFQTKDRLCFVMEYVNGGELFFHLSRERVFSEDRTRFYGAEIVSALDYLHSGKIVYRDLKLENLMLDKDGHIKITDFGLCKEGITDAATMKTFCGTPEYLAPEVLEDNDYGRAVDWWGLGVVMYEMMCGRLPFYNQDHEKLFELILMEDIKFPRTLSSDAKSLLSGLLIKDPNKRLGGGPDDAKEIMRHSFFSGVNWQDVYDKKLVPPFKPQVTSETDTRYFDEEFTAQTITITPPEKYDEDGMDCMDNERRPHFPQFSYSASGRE

Structure (SMILES) | Activity [1] | other results
Cc1ncsc1-c1ccc(CNC(=O)[C@@H]2C[C@@H](O)CN2C(=O)[C@@H](NC(=O)CCOCCNC(=O)CCc2cccc(-c3ccc4nc(-c5cccnc5N)n(-c5ccc(C6(N)CCC6)cc5)c4n3)c2)C(C)(C)C)cc1 | Active | –
Cc1ncsc1-c1ccc(CNC(=O)[C@@H]2C[C@@H](O)CN2C(=O)[C@@H](NC(=O)CCOCCOCCNC(=O)CCc2cccc(-c3ccc4nc(-c5cccnc5N)n(-c5ccc(C6(N)CCC6)cc5)c4n3)c2)C(C)(C)C)cc1 | Active | –
Cc1ncsc1-c1ccc(CNC(=O)[C@@H]2C[C@@H](O)CN2C(=O)[C@@H](NC(=O)CCCCCCCNC(=O)CCc2cccc(-c3ccc4nc(-c5cccnc5N)n(-c5ccc(C6(N)CCC6)cc5)c4n3)c2)C(C)(C)C)cc1 | Active | –
Cc1ncsc1-c1ccc(CNC(=O)[C@@H]2C[C@@H](O)CN2C(=O)[C@@H](NC(=O)CCCCCCCCNC(=O)CCc2cccc(-c3ccc4nc(-c5cccnc5N)n(-c5ccc(C6(N)CCC6)cc5)c4n3)c2)C(C)(C)C)cc1 | Active | –
Cc1ncsc1-c1ccc(CNC(=O)[C@@H]2C[C@@H](O)CN2C(=O)[C@@H](NC(=O)CCCCCCCCCC(=O)NCCc2cccc(-c3ccc4nc(-c5cccnc5N)n(-c5ccc(C6(N)CCC6)cc5)c4n3)c2)C(C)(C)C)cc1 | Active | inhibition [2]: Active
Cc1ncsc1-c1ccc(CNC(=O)[C@@H]2C[C@@H](O)CN2C(=O)[C@@H](NC(=O)COCCNC(=O)CCc2cccc(-c3ccc4nc(-c5cccnc5N)n(-c5ccc(C6(N)CCC6)cc5)c4n3)c2)C(C)(C)C)cc1 | Active | –
Cc1ncsc1-c1ccc(CNC(=O)[C@@H]2C[C@@H](O)CN2C(=O)[C@@H](NC(=O)COCCOCCNC(=O)CCc2cccc(-c3ccc4nc(-c5cccnc5N)n(-c5ccc(C6(N)CCC6)cc5)c4n3)c2)C(C)(C)C)cc1 | Active | –
Cc1ncsc1-c1ccc(CNC(=O)[C@@H]2C[C@@H](O)CN2C(=O)[C@@H](NC(=O)CCOCCOCCOCCOCCOCCC(=O)NCCc2cccc(-c3ccc4nc(-c5cccnc5N)n(-c5ccc(C6(N)CCC6)cc5)c4n3)c2)C(C)(C)C)cc1 | Active | –
Cc1ncsc1-c1ccc(CNC(=O)[C@@H]2C[C@@H](O)CN2C(=O)[C@@H](NC(=O)CCCCCCCC(=O)NCCc2cccc(-c3ccc4nc(-c5cccnc5N)n(-c5ccc(C6(N)CCC6)cc5)c4n3)c2)C(C)(C)C)cc1 | Active | –
Cc1ncsc1-c1ccc(CNC(=O)[C@@H]2C[C@@H](O)CN2C(=O)[C@@H](NC(=O)COCCOCCOCCOCCOCC(=O)NCCc2cccc(-c3ccc4nc(-c5cccnc5N)n(-c5ccc(C6(N)CCC6)cc5)c4n3)c2)C(C)(C)C)cc1 | Active | –
Cc1ncsc1-c1ccc([C@H](C)NC(=O)[C@H]2C[C@H](OCc3ccccc3)CN2C(=O)[C@@H](NC(=O)CCCCCCCCCCNC(=O)CCc2cccc(-c3ccc4nc(-c5cccnc5N)n(-c5ccc(C6(N)CCC6)cc5)c4n3)c2)C(C)(C)C)cc1 | – | IC50 [3]: 1800 nM; IC50 [4]: > 10 µM; IC50 [5]: 558 nM; IC50 [6]: 1200 nM
Cc1ncsc1-c1ccc(CNC(=O)[C@@H]2C[C@@H](O)CN2C(=O)[C@@H](NC(=O)COCC(=O)NCCc2cccc(-c3ccc4nc(-c5cccnc5N)n(-c5ccc(C6(N)CCC6)cc5)c4n3)c2)C(C)(C)C)cc1 | Active | –
Cc1ncsc1-c1ccc(CNC(=O)[C@@H]2C[C@@H](O)CN2C(=O)[C@@H](NC(=O)CCOCCC(=O)NCCc2cccc(-c3ccc4nc(-c5cccnc5N)n(-c5ccc(C6(N)CCC6)cc5)c4n3)c2)C(C)(C)C)cc1 | Active | –
Cc1ncsc1-c1ccc(CNC(=O)[C@@H]2C[C@@H](O)CN2C(=O)[C@@H](NC(=O)CCCCCCCCC(=O)NCCc2cccc(-c3ccc4nc(-c5cccnc5N)n(-c5ccc(C6(N)CCC6)cc5)c4n3)c2)C(C)(C)C)cc1 | Active | inhibition [2]: Active
Cc1ncsc1-c1ccc(CNC(=O)[C@@H]2C[C@@H](O)CN2C(=O)[C@@H](NC(=O)CCCCCCCCCCNC(=O)CCc2cccc(-c3ccc4nc(-c5cccnc5N)n(-c5ccc(C6(N)CCC6)cc5)c4n3)c2)C(C)(C)C)cc1 | Active | inhibition [2]: Active
Cc1ncsc1-c1ccc([C@H](C)NC(=O)[C@H]2C[C@H](O)CN2C(=O)[C@@H](NC(=O)CCCCCCCCCCNC(=O)CCc2cccc(-c3ccc4nc(-c5cccnc5N)n(-c5ccc(C6(N)CCC6)cc5)c4n3)c2)C(C)(C)C)cc1 | – | IC50 [3]: 407 nM; IC50 [5]: 86 nM; IC50 [6]: 684 nM
Cc1ncsc1-c1ccc(CNC(=O)[C@@H]2C[C@@H](O)CN2C(=O)[C@@H](NC(=O)COCCOCCOCCNC(=O)CCc2cccc(-c3ccc4nc(-c5cccnc5N)n(-c5ccc(C6(N)CCC6)cc5)c4n3)c2)C(C)(C)C)cc1 | Active | –
Cc1ncsc1-c1ccc(CNC(=O)[C@@H]2C[C@@H](O)CN2C(=O)[C@@H](NC(=O)CCCCCCCCCNC(=O)CCc2cccc(-c3ccc4nc(-c5cccnc5N)n(-c5ccc(C6(N)CCC6)cc5)c4n3)c2)C(C)(C)C)cc1 | Active | –
